The test system of one test is PPC-1. In words: Cytotoxicity against human PPC1 cells assessed as growth inhibition after 96 hrs by SRB assay. It counts as functional, cell-based. The conditions noted are these: PPC-1, 96 h. Summed up: (§1)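 Plated at 1000–5000 cells/well depending on growth rate and treated with graded compound concentrations for 96 h, three to five replicates. Cell number was measured by SRB: 10% TCA fixation, 0.4% SRB staining, absorbance at 540 nm. IC50 relative to untreated control came from a nonlinear regression fit.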
For `O=C(c1ccccc1)c1nc(-c2ccccc2)c[nH]1`, the IC50 is greater than 50000 nM.

Regarding `CCCc1[nH]c(C(=O)c2cc(OC)c(OC)c(OC)c2)nc1-c1ccccc1`, the concentration for half-maximal inhibition (IC50) stood at 11400 nM.

`COc1cc(C(=O)c2nc(-c3ccccc3)c(C)[nH]2)cc(OC)c1OC`: the concentration for half-maximal inhibition (IC50) came to 860 nM.

Take `COc1cc(C(=O)c2nc(-c3ccc(O)cc3)c[nH]2)cc(OC)c1OC`: the IC50 was determined as 122 nM.

For the compound `COc1cc(-c2c[nH]c(C(=O)c3ccccc3)n2)cc(OC)c1OC`, the IC50 stood at 408 nM.

As for `COc1ccc(-c2c[nH]c(C(=O)c3cc(OC)c(OC)c(OC)c3)n2)cc1`, the IC50 came to 54 nM.

As to `COc1ccc(C(=O)c2nc(-c3cc(OC)c(OC)c(OC)c3)c[nH]2)cc1`, the IC50 worked out at 5680 nM.

The subject of the next test is MDA-MB-435. In words: Cytotoxicity against human MDA-MB-435 cells assessed as growth inhibition after 48 hrs by SRB assay. It counts as functional, cell-based. The conditions noted are these: MDA-MB-435, 48 h.
On to `O=C(c1ccccc1)c1nc(-c2ccccc2)c[nH]1`, for which the IC50 is greater than 50 µM.

Take `CCCc1[nH]c(C(=O)c2cc(OC)c(OC)c(OC)c2)nc1-c1ccccc1`: the half-inhibitory concentration (IC50) turned out to be 30.5 µM.

`COc1cc(C(=O)c2nc(-c3ccccc3)c(C)[nH]2)cc(OC)c1OC`: the half-inhibitory concentration (IC50) was 1.63 µM.

Consider `COc1cc(C(=O)c2nc(-c3ccc(O)cc3)c[nH]2)cc(OC)c1OC`, for which the IC50 came out at 0.669 µM.

`COc1cc(-c2c[nH]c(C(=O)c3ccccc3)n2)cc(OC)c1OC`: the IC50 amounted to 4.61 µM.

For `COc1ccc(-c2c[nH]c(C(=O)c3cc(OC)c(OC)c(OC)c3)n2)cc1`, the half-maximal inhibitory concentration (IC50) stood at 0.055 µM.

`COc1ccc(C(=O)c2nc(-c3cc(OC)c(OC)c(OC)c3)c[nH]2)cc1`: the half-inhibitory concentration (IC50) is 11 µM.

Test system in a further test: not listed separately
In words: Cytotoxicity against human WM164 cells assessed as growth inhibition after 48 hrs by SRB assay. It counts as functional, cell-based. The note with it: WM164, 48 h. The method, boiled down:
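Melanoma cells from ATCC, grown in DMEM with 10% FBS at 37°C under 5% CO2. Seeded at 1000–5000 cells/well according to growth rate and exposed to a range of compound concentrations for 48 h, in three to five replicates. Cells were fixed with 10% TCA, stained with 0.4% SRB and read at 540 nm. IC50 (50% growth inhibition versus untreated control) was taken from nonlinear regression of % survival against concentration.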
Regarding `O=C(c1ccccc1)c1nc(-c2ccccc2)c[nH]1`, the IC50 was greater than 50000 nM.

Regarding `CCCc1[nH]c(C(=O)c2cc(OC)c(OC)c(OC)c2)nc1-c1ccccc1`, the half-inhibitory concentration (IC50) came to 19600 nM.

For the compound `COc1cc(C(=O)c2nc(-c3ccccc3)c(C)[nH]2)cc(OC)c1OC`, the IC50 amounted to 1900 nM.

Take `COc1cc(C(=O)c2nc(-c3ccc(O)cc3)c[nH]2)cc(OC)c1OC`: the 50% inhibitory concentration (IC50) is 549 nM.

For `COc1cc(-c2c[nH]c(C(=O)c3ccccc3)n2)cc(OC)c1OC`, the half-inhibitory concentration (IC50) amounted to 1270 nM.

As for `COc1ccc(-c2c[nH]c(C(=O)c3cc(OC)c(OC)c(OC)c3)n2)cc1`, the concentration for half-maximal inhibition (IC50) came out at 41 nM.

For the compound `COc1ccc(C(=O)c2nc(-c3cc(OC)c(OC)c(OC)c3)c[nH]2)cc1`, the half-maximal inhibitory concentration (IC50) came out at 36000 nM.

The next test deals with DU-145. In words: Cytotoxicity against human DU145 cells assessed as growth inhibition after 96 hrs by SRB assay. It counts as functional, cell-based. The conditions noted are these: Homo sapiens, DU-145, 96 h.
Turning to `O=C(c1ccccc1)c1nc(-c2ccccc2)c[nH]1`, the half-maximal inhibitory concentration (IC50) is greater than 50000 nM.

Turning to `CCCc1[nH]c(C(=O)c2cc(OC)c(OC)c(OC)c2)nc1-c1ccccc1`, the IC50 was determined as 16400 nM.

Consider `COc1cc(C(=O)c2nc(-c3ccccc3)c(C)[nH]2)cc(OC)c1OC`, for which the IC50 was 2000 nM.

As to `COc1cc(C(=O)c2nc(-c3ccc(O)cc3)c[nH]2)cc(OC)c1OC`, the half-inhibitory concentration (IC50) came out at 518 nM.

For `COc1cc(-c2c[nH]c(C(=O)c3ccccc3)n2)cc(OC)c1OC`, the concentration for half-maximal inhibition (IC50) is 1300 nM.

Consider `COc1ccc(-c2c[nH]c(C(=O)c3cc(OC)c(OC)c(OC)c3)n2)cc1`, for which the IC50 was 210 nM.

`COc1ccc(C(=O)c2nc(-c3cc(OC)c(OC)c(OC)c3)c[nH]2)cc1`: the half-maximal inhibitory concentration (IC50) is greater than 50000 nM.

In a further test the test system is PC-3. In words: Cytotoxicity against human PC3 cells assessed as growth inhibition after 96 hrs by SRB assay. Type of test: functional, cell-based. The note with it: PC-3, 96 h. The method, boiled down:
as §1
As for `O=C(c1ccccc1)c1nc(-c2ccccc2)c[nH]1`, the IC50 was greater than 50000 nM.

As to `CCCc1[nH]c(C(=O)c2cc(OC)c(OC)c(OC)c2)nc1-c1ccccc1`, the half-maximal inhibitory concentration (IC50) came out at 12400 nM.

With `COc1cc(C(=O)c2nc(-c3ccccc3)c(C)[nH]2)cc(OC)c1OC`, the 50% inhibitory concentration (IC50) amounted to 1620 nM.

For `COc1cc(C(=O)c2nc(-c3ccc(O)cc3)c[nH]2)cc(OC)c1OC`, the half-inhibitory concentration (IC50) was 155 nM.

Regarding `COc1cc(-c2c[nH]c(C(=O)c3ccccc3)n2)cc(OC)c1OC`, the concentration for half-maximal inhibition (IC50) worked out at 632 nM.

As for `COc1ccc(-c2c[nH]c(C(=O)c3cc(OC)c(OC)c(OC)c3)n2)cc1`, the IC50 amounted to 61 nM.

In the case of `COc1ccc(C(=O)c2nc(-c3cc(OC)c(OC)c(OC)c3)c[nH]2)cc1`, the 50% inhibitory concentration (IC50) was determined as 10400 nM.

The next test has as its system A-375. Description: Cytotoxicity against human A375 cells assessed as growth inhibition after 48 hrs by SRB assay. The conditions noted are these: A-375, 48 h. It counts as functional, cell-based. Summed up: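 Melanoma cells from ATCC, grown in DMEM with 10% FBS at 37°C under 5% CO2. Seeded at 1000–5000 cells/well according to growth rate and exposed to a range of compound concentrations for 48 h, in three to five replicates. Cells were fixed with 10% TCA, stained with 0.4% SRB and read at 540 nm.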
As for `O=C(c1ccccc1)c1nc(-c2ccccc2)c[nH]1`, the half-inhibitory concentration (IC50) was greater than 50000 nM.

In the case of `CCCc1[nH]c(C(=O)c2cc(OC)c(OC)c(OC)c2)nc1-c1ccccc1`, the IC50 worked out at 37000 nM.

Regarding `COc1cc(C(=O)c2nc(-c3ccccc3)c(C)[nH]2)cc(OC)c1OC`, the IC50 was 1300 nM.

Regarding `COc1cc(C(=O)c2nc(-c3ccc(O)cc3)c[nH]2)cc(OC)c1OC`, the IC50 is 487 nM.

For `COc1cc(-c2c[nH]c(C(=O)c3ccccc3)n2)cc(OC)c1OC`, the half-inhibitory concentration (IC50) amounted to 1020 nM.

For the compound `COc1ccc(-c2c[nH]c(C(=O)c3cc(OC)c(OC)c(OC)c3)n2)cc1`, the half-inhibitory concentration (IC50) was found to be 33 nM.

For `COc1ccc(C(=O)c2nc(-c3cc(OC)c(OC)c(OC)c3)c[nH]2)cc1`, the 50% inhibitory concentration (IC50) was 35400 nM.

For a further test, the system named is LNCaP. In words: Cytotoxicity against human LNCAP cells assessed as growth inhibition after 96 hrs by SRB assay. Type of test: functional, cell-based.
Conditions: not given
The method, boiled down:
as §1
For the compound `O=C(c1ccccc1)c1nc(-c2ccccc2)c[nH]1`, the half-inhibitory concentration (IC50) is greater than 50000 nM.

In the case of `CCCc1[nH]c(C(=O)c2cc(OC)c(OC)c(OC)c2)nc1-c1ccccc1`, the IC50 is 3090 nM.

In the case of `COc1cc(C(=O)c2nc(-c3ccccc3)c(C)[nH]2)cc(OC)c1OC`, the concentration for half-maximal inhibition (IC50) turned out to be 938 nM.

With `COc1cc(C(=O)c2nc(-c3ccc(O)cc3)c[nH]2)cc(OC)c1OC`, the IC50 came to 219 nM.

On to `COc1cc(-c2c[nH]c(C(=O)c3ccccc3)n2)cc(OC)c1OC`, for which the IC50 came out at 195 nM.

In the case of `COc1ccc(C(=O)c2nc(-c3cc(OC)c(OC)c(OC)c3)c[nH]2)cc1`, the IC50 is 708 nM.

Test system in the next test: not listed separately
Description: Cytotoxicity against human MDA-MB-435/LCC6MDR1 cells assessed as growth inhibition after 48 hrs by SRB assay. The note with it: Homo sapiens, MDA-MB-435/LCC6 MDR1, 48 h. It counts as functional, cell-based, MDA-MB-435/LCC6 MDR1.
Consider `O=C(c1ccccc1)c1nc(-c2ccccc2)c[nH]1`, for which the half-inhibitory concentration (IC50) was greater than 50 µM.

With `CCCc1[nH]c(C(=O)c2cc(OC)c(OC)c(OC)c2)nc1-c1ccccc1`, the concentration for half-maximal inhibition (IC50) turned out to be 14.3 µM.

For the compound `COc1cc(C(=O)c2nc(-c3ccccc3)c(C)[nH]2)cc(OC)c1OC`, the half-inhibitory concentration (IC50) was determined as 1.59 µM.

In the case of `COc1cc(C(=O)c2nc(-c3ccc(O)cc3)c[nH]2)cc(OC)c1OC`, the IC50 came to 0.455 µM.

On to `COc1cc(-c2c[nH]c(C(=O)c3ccccc3)n2)cc(OC)c1OC`, for which the half-maximal inhibitory concentration (IC50) is 5.77 µM.

With `COc1ccc(-c2c[nH]c(C(=O)c3cc(OC)c(OC)c(OC)c3)n2)cc1`, the IC50 is 0.059 µM.

With `COc1ccc(C(=O)c2nc(-c3cc(OC)c(OC)c(OC)c3)c[nH]2)cc1`, the concentration for half-maximal inhibition (IC50) was determined as 11.4 µM.

The values are drawn from ChEMBL document CHEMBL2321845, “Discovery of 4-Aryl-2-benzoyl-imidazoles as tubulin polymerization inhibitor with potent antiproliferative properties” (J Med Chem, 2013).
